Tests used:
[1] = target: Mitogen-activated protein kinase kinase kinase 9 (Homo sapiens) (UniProt P80192); assay: Inhibition of recombinant MLK1 (unknown origin) assessed as residual activity using [gamma-33P]ATP as substrate at 1 uM
Summary of the method: (§1)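 Selectivity panel run under previously published conditions. Screened at 1 μM in duplicate. Reactions started with [γ-33P]ATP (800 cpm/pmol) at 5, 20 or 50 μM, chosen to be at or below each enzyme's ATP Km. Stopped with phosphoric acid, spotted onto P81 filters. Result expressed as residual kinase activity.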

[2] = system: MCF7; assay: Cytotoxicity against human MCF7 cells assessed as inhibition of cell viability after 72 hrs by calcien AM dye based fluorescence analysis; format: functional; details: MCF7, 72 h
Summary of the method: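 MCF7 cells grown in DMEM with 10% FBS, 2 mM glutamine, penicillin and streptomycin at 37 °C and 5% CO2. About 10,000 cells per well, left 4 h, then a concentration range added in triplicate, DMSO ≤0.5% final. After 72 h, 1 µg/ml calcein AM (final) for 1 h; fluorescence read at 485/538 nm. Viability given as % of control; IC50 read graphically from dose-response curves; mean of ≥3 independent experiments.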

[3] = target: Mitogen-activated protein kinase 12 (Homo sapiens) (UniProt P53778); assay: Inhibition of recombinant p38 MAPKgamma (unknown origin) assessed as residual activity using [gamma-33P]ATP as substrate at 1 uM
Summary of the method: (§2)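 Kinase panel screen with each compound at 1 µM, in duplicate. Reactions were started with [γ-33P]ATP (800 cpm/pmol) at 5, 20 or 50 µM, chosen per enzyme to be at or below its ATP Km. Reactions were stopped with phosphoric acid and spotted onto P81 filters. Results are given as residual kinase activity.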

[4] = target: MAP kinase-activated protein kinase 3 (Homo sapiens) (UniProt Q16644); assay: Inhibition of recombinant MAPKAPK3 (unknown origin) assessed as residual activity using [gamma-33P]ATP as substrate at 1 uM; summary of the method: as §1
[5] = target: Serine/threonine-protein kinase MARK2 (Homo sapiens) (UniProt Q7KZI7); assay: Inhibition of recombinant MARK2 (unknown origin) assessed as residual activity using [gamma-33P]ATP as substrate at 1 uM; summary of the method: as §1
[6] = target: Insulin-like growth factor 1 receptor (Homo sapiens) (UniProt P08069); assay: Inhibition of recombinant IGF-1R (unknown origin) assessed as residual activity using [gamma-33P]ATP as substrate at 1 uM
Summary of the method: (§3)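 Recombinant kinase panel screened at 1 µM in duplicate. Reactions started with [γ-33P]ATP (800 cpm/pmol) at 5, 20 or 50 µM, chosen to sit at or below each enzyme's ATP Km. Stopped with phosphoric acid and spotted onto P81 filters. Result given as residual kinase activity.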

[7] = target: Serine/threonine-protein kinase 33 (Homo sapiens) (UniProt Q9BYT3); assay: Inhibition of recombinant STK33 (unknown origin) assessed as residual activity using [gamma-33P]ATP as substrate at 1 uM; summary of the method: as §2
[8] = target: Angiopoietin-1 receptor (Homo sapiens) (UniProt Q02763); assay: Inhibition of recombinant TIE2 (unknown origin) assessed as residual activity using [gamma-33P]ATP as substrate at 1 uM; summary of the method: as §2
[9] = target: Inhibitor of nuclear factor kappa-B kinase subunit beta (Homo sapiens) (UniProt O14920); assay: Inhibition of recombinant IKKbeta (unknown origin) assessed as residual activity using [gamma-33P]ATP as substrate at 1 uM; summary of the method: as §3
[10] = target: Serine/threonine-protein kinase Chk2 (Homo sapiens) (UniProt O96017); assay: Inhibition of recombinant CHK2 (unknown origin) assessed as residual activity using [gamma-33P]ATP as substrate at 1 uM; summary of the method: as §3
[11] = target: Serine/threonine-protein kinase Sgk1 (Homo sapiens) (UniProt O00141); assay: Inhibition of recombinant SGK1 (unknown origin) assessed as residual activity using [gamma-33P]ATP as substrate at 1 uM; summary of the method: as §2
[12] = target: Cyclin-dependent kinase 1/cyclin B1 (Homo sapiens, UniProt P06493); assay: Inhibition of recombinant CDK1/cyclin B (unknown origin) using histone H1 as substrate in presence of [gamma-33P]ATP; format: protein-complex assay
[13] = target: Eukaryotic translation initiation factor 2-alpha kinase 3 (Homo sapiens) (UniProt Q9NZJ5); assay: Inhibition of recombinant EIF2AK3 (unknown origin) assessed as residual activity using [gamma-33P]ATP as substrate at 1 uM; summary of the method: as §3
[14] = target: MAP kinase-interacting serine/threonine-protein kinase 1 (Homo sapiens) (UniProt Q9BUB5); assay: Inhibition of recombinant MNK1 (unknown origin) assessed as residual activity using [gamma-33P]ATP as substrate at 1 uM; summary of the method: as §1
[15] = target: Dual specificity tyrosine-phosphorylation-regulated kinase 3 (Homo sapiens) (UniProt O43781); assay: Inhibition of recombinant DYRK3 (unknown origin) assessed as residual activity using [gamma-33P]ATP as substrate at 1 uM; summary of the method: as §3
[16] = target: Aurora kinase B (Homo sapiens) (UniProt Q96GD4); assay: Inhibition of recombinant AURB (unknown origin) assessed as residual activity using [gamma-33P]ATP as substrate at 1 uM; summary of the method: as §3
[17] = target: Mitogen-activated protein kinase 14 (Homo sapiens) (UniProt Q16539); assay: Inhibition of recombinant p38 MAPKalpha (unknown origin) assessed as residual activity using [gamma-33P]ATP as substrate at 1 uM; summary of the method: as §2
[18] = target: Rho-associated protein kinase 2 (Homo sapiens) (UniProt O75116); assay: Inhibition of recombinant ROCK2 (unknown origin) assessed as residual activity using [gamma-33P]ATP as substrate at 1 uM; summary of the method: as §1
[19] = target: 3-phosphoinositide-dependent protein kinase 1 (Homo sapiens) (UniProt O15530); assay: Inhibition of recombinant PDK1 (unknown origin) assessed as residual activity using [gamma-33P]ATP as substrate at 1 uM
[20] = system: MCF7; assay: Cell cycle arrest in human MCF7 cells assessed as accumulation of cells in G2+M phase at 100 uM after 24 hrs by propidium iodide staining based flow cytometry relative to untreated control; format: functional
Summary of the method: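 Flow cytometry on MCF7 cells given 100 µM for 24 h. About one million cells fixed in 90% methanol and rehydrated. DNA stained with propidium iodide, read at 488/575 nm (ex/em). The value is the G2+M fraction of treated cells divided by the G2+M fraction of untreated control cells.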

[21] = target: Serine/threonine-protein kinase 3 (Homo sapiens) (UniProt Q13188); assay: Inhibition of recombinant MST2 (unknown origin) assessed as residual activity using [gamma-33P]ATP as substrate at 1 uM; summary of the method: as §1
[22] = target: Casein kinase II (Homo sapiens) (UniProt P67870+P68400+P19784); assay: Inhibition of recombinant CK2 (unknown origin) assessed as residual activity using [gamma-33P]ATP as substrate at 1 uM; format: protein-complex assay; summary of the method: as §3
[23] = target: Misshapen-like kinase 1 (Homo sapiens) (UniProt Q8N4C8); assay: Inhibition of recombinant MINK1 (unknown origin) assessed as residual activity using [gamma-33P]ATP as substrate at 1 uM; summary of the method: as §1
[24] = target: Tyrosine-protein kinase CSK (Homo sapiens) (UniProt P41240); assay: Inhibition of recombinant CSK (unknown origin) assessed as residual activity using [gamma-33P]ATP as substrate at 1 uM; summary of the method: as §3

Chain of Serine/threonine-protein kinase 3 (Homo sapiens) (Q13188 whole entry): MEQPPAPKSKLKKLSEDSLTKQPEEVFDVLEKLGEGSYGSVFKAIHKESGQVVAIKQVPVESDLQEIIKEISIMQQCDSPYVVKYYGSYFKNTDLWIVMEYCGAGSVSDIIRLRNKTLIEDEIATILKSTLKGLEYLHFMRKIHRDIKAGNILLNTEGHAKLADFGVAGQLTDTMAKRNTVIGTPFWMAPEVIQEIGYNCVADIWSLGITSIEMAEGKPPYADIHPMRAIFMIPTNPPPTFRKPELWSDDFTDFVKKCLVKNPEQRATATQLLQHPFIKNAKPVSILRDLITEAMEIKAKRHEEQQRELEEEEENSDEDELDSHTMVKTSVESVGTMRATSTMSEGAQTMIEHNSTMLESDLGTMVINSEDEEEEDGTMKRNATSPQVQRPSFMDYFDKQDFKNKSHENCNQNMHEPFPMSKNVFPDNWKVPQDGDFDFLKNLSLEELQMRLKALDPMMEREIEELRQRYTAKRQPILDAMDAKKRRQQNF
Chain of Misshapen-like kinase 1 (Homo sapiens) (Q8N4C8 whole entry, looked up): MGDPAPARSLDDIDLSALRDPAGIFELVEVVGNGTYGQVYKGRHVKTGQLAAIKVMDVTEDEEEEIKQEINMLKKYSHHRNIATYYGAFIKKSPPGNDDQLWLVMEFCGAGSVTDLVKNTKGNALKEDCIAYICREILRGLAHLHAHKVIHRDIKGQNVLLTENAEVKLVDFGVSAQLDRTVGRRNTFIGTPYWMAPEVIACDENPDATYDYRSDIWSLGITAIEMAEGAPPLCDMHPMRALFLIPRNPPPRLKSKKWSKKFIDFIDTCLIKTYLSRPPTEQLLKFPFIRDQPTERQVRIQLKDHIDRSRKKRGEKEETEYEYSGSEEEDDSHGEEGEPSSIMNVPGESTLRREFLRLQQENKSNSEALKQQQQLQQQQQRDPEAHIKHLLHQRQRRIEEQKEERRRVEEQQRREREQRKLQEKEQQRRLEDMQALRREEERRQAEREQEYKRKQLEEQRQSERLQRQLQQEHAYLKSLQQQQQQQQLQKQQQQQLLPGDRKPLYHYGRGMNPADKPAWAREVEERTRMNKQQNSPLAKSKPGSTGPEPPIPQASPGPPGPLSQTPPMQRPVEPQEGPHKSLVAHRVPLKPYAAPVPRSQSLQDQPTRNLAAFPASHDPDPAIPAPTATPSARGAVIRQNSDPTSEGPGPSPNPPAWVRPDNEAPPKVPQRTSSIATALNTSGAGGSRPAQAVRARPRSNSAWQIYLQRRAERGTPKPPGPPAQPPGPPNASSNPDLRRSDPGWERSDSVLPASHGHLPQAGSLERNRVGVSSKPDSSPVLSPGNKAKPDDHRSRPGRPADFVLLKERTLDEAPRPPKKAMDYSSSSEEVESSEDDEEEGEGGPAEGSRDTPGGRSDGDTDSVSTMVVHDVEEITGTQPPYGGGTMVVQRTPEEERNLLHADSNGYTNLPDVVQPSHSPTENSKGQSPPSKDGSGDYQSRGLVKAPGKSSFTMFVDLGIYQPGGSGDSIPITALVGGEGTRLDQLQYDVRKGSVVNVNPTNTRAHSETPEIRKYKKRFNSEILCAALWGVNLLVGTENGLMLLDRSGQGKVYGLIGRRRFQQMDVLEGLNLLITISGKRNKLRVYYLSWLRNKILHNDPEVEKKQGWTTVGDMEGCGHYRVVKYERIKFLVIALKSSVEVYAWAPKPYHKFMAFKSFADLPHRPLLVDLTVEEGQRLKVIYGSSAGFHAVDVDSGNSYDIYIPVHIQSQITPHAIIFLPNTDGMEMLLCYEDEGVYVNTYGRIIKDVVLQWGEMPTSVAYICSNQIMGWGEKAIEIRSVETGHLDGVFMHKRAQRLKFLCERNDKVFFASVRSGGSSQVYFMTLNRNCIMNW
Chain of Eukaryotic translation initiation factor 2-alpha kinase 3 (Homo sapiens) (Q9NZJ5 whole entry): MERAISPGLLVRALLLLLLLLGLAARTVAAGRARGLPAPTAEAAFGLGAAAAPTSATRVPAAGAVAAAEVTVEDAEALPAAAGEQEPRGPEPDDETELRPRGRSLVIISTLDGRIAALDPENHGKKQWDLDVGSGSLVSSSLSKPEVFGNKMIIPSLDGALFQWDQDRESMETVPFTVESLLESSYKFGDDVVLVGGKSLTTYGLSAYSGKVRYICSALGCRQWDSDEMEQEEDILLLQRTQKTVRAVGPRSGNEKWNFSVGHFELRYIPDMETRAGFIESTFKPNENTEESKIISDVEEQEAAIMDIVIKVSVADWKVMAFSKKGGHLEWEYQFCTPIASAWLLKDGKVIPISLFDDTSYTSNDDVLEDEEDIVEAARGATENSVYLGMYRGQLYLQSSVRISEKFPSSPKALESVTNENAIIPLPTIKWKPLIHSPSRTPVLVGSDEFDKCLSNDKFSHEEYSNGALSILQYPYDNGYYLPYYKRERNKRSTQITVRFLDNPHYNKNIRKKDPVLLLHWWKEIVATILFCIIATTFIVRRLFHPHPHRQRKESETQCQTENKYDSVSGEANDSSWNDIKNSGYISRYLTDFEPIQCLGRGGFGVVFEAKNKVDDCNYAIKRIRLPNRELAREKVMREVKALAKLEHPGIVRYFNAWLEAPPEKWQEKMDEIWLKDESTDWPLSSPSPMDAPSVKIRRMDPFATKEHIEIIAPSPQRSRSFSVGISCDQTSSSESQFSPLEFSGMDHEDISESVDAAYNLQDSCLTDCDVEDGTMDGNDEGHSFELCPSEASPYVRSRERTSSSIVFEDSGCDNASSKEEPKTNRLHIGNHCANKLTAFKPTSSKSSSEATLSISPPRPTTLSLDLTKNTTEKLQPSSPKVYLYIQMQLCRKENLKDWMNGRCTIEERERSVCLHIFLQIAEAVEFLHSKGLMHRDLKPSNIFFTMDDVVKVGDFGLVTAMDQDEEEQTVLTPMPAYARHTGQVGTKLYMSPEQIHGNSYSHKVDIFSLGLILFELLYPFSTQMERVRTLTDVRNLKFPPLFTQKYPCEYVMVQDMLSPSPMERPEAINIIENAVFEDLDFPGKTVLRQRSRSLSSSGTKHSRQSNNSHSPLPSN
Chain of Insulin-like growth factor 1 receptor (Homo sapiens) (P08069 31-736 limits assumed): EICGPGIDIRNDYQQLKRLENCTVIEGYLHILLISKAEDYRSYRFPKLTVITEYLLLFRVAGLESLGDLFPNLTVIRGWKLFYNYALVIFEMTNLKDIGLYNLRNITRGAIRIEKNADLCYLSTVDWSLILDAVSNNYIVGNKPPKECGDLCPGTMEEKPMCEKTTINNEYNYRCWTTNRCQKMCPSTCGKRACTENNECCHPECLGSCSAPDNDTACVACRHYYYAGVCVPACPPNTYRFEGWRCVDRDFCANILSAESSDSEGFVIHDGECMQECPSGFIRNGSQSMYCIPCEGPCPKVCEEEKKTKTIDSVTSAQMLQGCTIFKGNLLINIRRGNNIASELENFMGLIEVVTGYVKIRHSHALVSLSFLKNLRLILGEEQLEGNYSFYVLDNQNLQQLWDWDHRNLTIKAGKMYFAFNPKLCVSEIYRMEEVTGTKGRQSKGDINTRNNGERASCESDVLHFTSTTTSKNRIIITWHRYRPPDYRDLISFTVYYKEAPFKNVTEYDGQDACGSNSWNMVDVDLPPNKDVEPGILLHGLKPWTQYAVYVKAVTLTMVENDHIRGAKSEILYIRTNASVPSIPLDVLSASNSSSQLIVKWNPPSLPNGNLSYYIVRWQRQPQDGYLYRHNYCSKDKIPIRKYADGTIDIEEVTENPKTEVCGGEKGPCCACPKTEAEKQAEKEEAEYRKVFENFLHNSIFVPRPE
Chain of Insulin-like growth factor 1 receptor (Homo sapiens) (P08069 741-1367 limits assumed): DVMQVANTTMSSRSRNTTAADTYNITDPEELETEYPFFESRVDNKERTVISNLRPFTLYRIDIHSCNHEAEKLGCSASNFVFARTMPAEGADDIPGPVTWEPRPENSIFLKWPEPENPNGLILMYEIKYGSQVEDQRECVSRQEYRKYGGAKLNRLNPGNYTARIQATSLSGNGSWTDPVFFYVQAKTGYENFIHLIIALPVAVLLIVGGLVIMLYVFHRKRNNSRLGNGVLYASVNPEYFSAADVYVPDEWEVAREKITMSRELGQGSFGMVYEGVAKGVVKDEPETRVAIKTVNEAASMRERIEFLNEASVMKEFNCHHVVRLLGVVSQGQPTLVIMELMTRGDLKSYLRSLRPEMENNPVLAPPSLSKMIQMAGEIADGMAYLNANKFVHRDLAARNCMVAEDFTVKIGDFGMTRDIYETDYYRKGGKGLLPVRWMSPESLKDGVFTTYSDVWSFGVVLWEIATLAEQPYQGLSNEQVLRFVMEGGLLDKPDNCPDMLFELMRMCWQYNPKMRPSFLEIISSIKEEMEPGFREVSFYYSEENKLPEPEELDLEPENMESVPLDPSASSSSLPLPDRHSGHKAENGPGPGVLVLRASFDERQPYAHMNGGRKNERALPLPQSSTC
Chain of MAP kinase-interacting serine/threonine-protein kinase 1 (Homo sapiens) (Q9BUB5 whole entry, looked up): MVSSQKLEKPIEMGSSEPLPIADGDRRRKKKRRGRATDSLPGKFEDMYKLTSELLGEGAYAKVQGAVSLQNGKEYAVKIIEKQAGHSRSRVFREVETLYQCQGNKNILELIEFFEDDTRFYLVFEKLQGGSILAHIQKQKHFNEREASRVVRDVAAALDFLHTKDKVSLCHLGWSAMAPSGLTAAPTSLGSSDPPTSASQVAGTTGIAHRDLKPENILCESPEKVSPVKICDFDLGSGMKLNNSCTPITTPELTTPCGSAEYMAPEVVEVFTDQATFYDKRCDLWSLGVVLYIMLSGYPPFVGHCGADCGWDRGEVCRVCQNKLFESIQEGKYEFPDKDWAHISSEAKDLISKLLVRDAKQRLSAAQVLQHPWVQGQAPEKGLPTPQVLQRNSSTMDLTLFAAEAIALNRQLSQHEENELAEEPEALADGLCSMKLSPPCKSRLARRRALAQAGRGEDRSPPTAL

CC[C@H](CO)Nc1nc(NC(=N)N)c2ncn(C(C)C)c2n1
Activity [1]: 25% | IC50 [2]: 4.5 µM | Activity [3]: 77% | Activity [4]: 80% | Activity [5]: 45% | Activity [6]: 10% | Activity [7]: 11% | Activity [8]: 39% | Activity [9]: 74% | Activity [10]: 59% | Activity [11]: 60% | IC50 [12]: 2.1 µM | Activity [13]: 17% | Activity [14]: 173% | Activity [15]: 18% | Activity [16]: 47% | Activity [17]: 87% | Activity [18]: 61% | Activity [19]: 68% | Ratio [20]: 1.8 | Activity [21]: 35% | Activity [22]: 43% | Activity [23]: 64% | Activity [24]: 58%

CC[C@@H](CO)Nc1nc(NC(=N)N)c2ncn(C(C)C)c2n1
Activity [1]: 31% | IC50 [2]: 1.6 µM | Activity [3]: 71% | Activity [4]: 78% | Activity [5]: 62% | Activity [6]: 5% | Activity [7]: 9% | Activity [8]: 40% | Activity [9]: 76% | Activity [10]: 42% | Activity [11]: 51% | IC50 [12]: 0.9 µM | Activity [13]: 11% | Activity [14]: 178% | Activity [15]: 11% | Activity [16]: 70% | Activity [17]: 82% | Activity [18]: 65% | Activity [19]: 62% | Ratio [20]: 1.6 | Activity [21]: 43% | Activity [22]: 33% | Activity [23]: 75% | Activity [24]: 59%

From ChEMBL document CHEMBL2331324, “Synthesis and biological evaluation of guanidino analogues of roscovitine” (Eur J Med Chem, 2013)
